# PP1 counter – PP1-alpha phosphatase inhibitors, primary screen, counter-screen for PP5 inhibitor project, biochemical, fluorescence, OMFP substrate, single point. Serine/threonine-protein phosphatase PP1-alpha catalytic subunit (Homo sapiens), P62136. purified PP1alpha. inhibition, % at 6.7 µM. 0.9% of 320,000 active. AID 2235, 2010;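 active = inhibition above the mean inhibition of all tested compounds plus 3 SD, computed separately for each screening campaign, cut at about 15% in these data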
# HCV core dimer – inhibitors of HCV core protein dimerization, primary screen, biochemical, TR-FRET, high-throughput | TR-FRET GST/Flag-core106 dimerization, 1536-well | inhibition, % at 5 µM | 0.33% of 300,000 active | AID 1899, 2009;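 active = inhibition above the mean of all tested compounds plus 3 SD, set per screening campaign, cut at about 45% in these data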
#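 Assay system: tagged HCV core106 pair (GST and Flag); medium: KF-containing HEPES buffer, pH 7.45, DTT, CHAPS, BSA; also added: Eu donor and XL665 acceptor anti-tag antibodies; dosing: 5 µM single dose; timing: compound-protein-antibody incubation 4 h at 22.5 °C; signal: TR-FRET 671 and 617 nm emission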
# NS3 helicase inh – inhibitors of HCV NS3 helicase, primary screen, biochemical, Cy5 molecular beacon fluorescence; 0.56% of 290,000 active; inhibition, % at 10.9 µM; AID 1800, 2009; Hepatitis C virus NS3 helicase; NS3 helicase DNA unwinding;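 active = inhibition above the mean of all tested compounds plus 3 SD, set per campaign, cut at about 35% in these data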;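 also: 0% = DMSO wells and 100% = thioflavine S control wells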
#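 System: Hepatitis C virus NS3 helicase domain fragment enzyme | Reagent: Annealed dual-labelled DNA beacon duplex, ATP-started | Compound dosing: 10.9 µM single point, 0.8% DMSO | Incubation: 1 h reaction at 25 °C, ATP-initiated | Technique: Cy5 fluorescence | Evaluation: Percent inhibition from t60/t0 fluorescence ratio | Benchmarks: Low DMSO, high thioflavine S at 110 µM | Replication: Singlicate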
# EBNA-1 inhibitor – EBNA-1 DNA-binding inhibitors, primary screen, biochemical, fluorescence polarization; 0.34% of 300,000 active; AID 1950, 2009; inhibition, % at 14.8 µM; in the data active = inhibition above about 28%
# ZTA DNA inh – blocks Epstein-Barr virus ZTA, an EBNA-1 counter-screen. inhibition, % at 11 µM. ZTA-DNA binding, fluorescence polarization. 0.15% of 320,000 active. P03206; in the data active = inhibition above about 33%
# PP1 confirm – PP1 phosphatase inhibitors, confirmation, biochemical, fluorescence, OMFP substrate, triplicate; shares compounds with PP1 counter; purified PP1alpha; inhibition, % at 6.7 µM; 52% of 1,900 active; AID 2358, 2010;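 active = mean PP1 inhibition above a set limit taken from the earlier primary screen, cut at about 15% in these data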
# PP5 inh counter – PP5 phosphatase inhibition by PP1 hits, confirmation, counter-screen for PP1 inhibitor project, biochemical, fluorescence, triplicate; AID 2360, 2010; shares compounds with PP1 counter; inhibition, % at 6.7 µM; purified PP5c, OMFP fluorescence; 4% of 1,900 active;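 active = mean PP5 inhibition over triplicate wells above about 9.5% taken from the earlier PP1 screen, limit read from the data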
# Target sequence (P53041 whole entry, looked up): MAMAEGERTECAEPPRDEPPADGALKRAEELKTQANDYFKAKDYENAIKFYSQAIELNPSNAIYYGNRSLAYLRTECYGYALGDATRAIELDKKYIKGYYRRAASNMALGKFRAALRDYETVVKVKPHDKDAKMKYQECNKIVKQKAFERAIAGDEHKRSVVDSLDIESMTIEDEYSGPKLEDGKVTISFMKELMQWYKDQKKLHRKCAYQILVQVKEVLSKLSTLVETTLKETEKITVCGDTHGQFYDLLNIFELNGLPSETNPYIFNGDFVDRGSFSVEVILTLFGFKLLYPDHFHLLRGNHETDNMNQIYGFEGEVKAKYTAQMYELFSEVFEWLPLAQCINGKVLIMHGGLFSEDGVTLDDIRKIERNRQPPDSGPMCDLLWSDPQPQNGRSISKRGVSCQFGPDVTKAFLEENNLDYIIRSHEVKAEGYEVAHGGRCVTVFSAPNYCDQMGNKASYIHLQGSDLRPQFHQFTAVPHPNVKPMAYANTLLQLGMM
# Numbers without * were called inactive; x = no result given. This is a sample that favours compounds with a hit; in the whole collection about 1.9% have one here.
SMILES,PP1 counter,HCV core dimer,NS3 helicase inh,EBNA-1 inhibitor,ZTA DNA inh,PP1 confirm,PP5 inh counter
CC(C)c1cc(C(=O)NNC(=S)NC2CCCCC2)cs1,0,1,4,-8,4,x,x
O=C(N/N=C/c1c(O)n(-c2ccccc2Cl)c(=O)c2ccccc12)C1COc2ccccc2O1 (stereo not given),19*,-7,13,3,5,23*,-3
COc1ccc(NC(=O)/C(=C\c2ccco2)NC(=O)c2ccco2)cc1,0,10,4,5,-2,x,x
COc1ccc(NC(=O)C2(c3ccc(NC(=O)c4ccc(OC(C)=O)cc4)cc3)CCCC2)cc1,18*,7,7,25,6,24*,-7
CC1=NN(c2nc(-c3ccccc3)cs2)C(=O)C1,20*,8,13,-4,6,0,10*
O=C(CCN1C(=O)/C(=C/C=C/c2ccccc2)SC1=S)Nc1cccnc1,20*,29,20,3,28,13,-2
COc1cc(/C=C2\SC(N)=NC2=O)ccc1OCC(=O)Nc1ccc(C)cc1,21*,-1,-1,12,-13,18*,1
NC(=O)c1ccc(NC(=O)COc2ccc(-n3cnnn3)cc2)cc1,-2,x,x,x,-4,x,x
CC(=O)c1ccc(S(=O)(=O)N2CCN(c3nc(-c4cccnc4)nc4ccccc34)CC2)cc1,14,x,x,x,4,x,x
CCN(c1ccccc1)S(=O)(=O)c1ccc(C(=O)Nc2cccc(C)n2)cc1,2,x,x,x,-4,x,x
O=C(Nc1ccc2nc(-c3cccs3)[nH]c2c1)c1cccs1,-7,-6,9,-6,-12,x,x
C=C(C)C(=O)Nc1cccc(C2=NOC3(C2)C[C@H](C(N)=O)N(C(=O)CC#N)C3)c1 (stereo not given in full),37*,-15,x,5,7,9,0
Cc1nc(SCc2ccc(Cl)c(Cl)c2)n[nH]1,x,x,8,x,x,x,x
Cc1cc(N=Cc2c(O)ccc3ccccc23)no1,2,1,2,-3,12,x,x
O=C(CCS(=O)(=O)c1ccccc1)Nc1nc(-c2ccccn2)cs1,27*,-7,5,1,-4,37*,1
COc1ccc(CC(=O)NNc2ncnc3c2cnn3-c2ccccc2)cc1,-7,8,2,-4,1,x,x
O=C(Nc1ccc2oc(-c3cccc4ccccc34)nc2c1)c1ncn[nH]1,26*,22,5,15,2,4,-2
COC(=O)c1c[nH]n2c(=O)c(Cl)c(C)nc12,-3,-13,7,-4,-8,x,x
COc1c(F)c(F)c(C(=O)Nc2ccccc2N2CCN(C(=O)C(C)C)CC2)c(F)c1F,-1,11,1,-9,0,x,x
CCOC(=O)C(Cc1c[nH]c2ccccc12)NC(=O)c1ccccc1Br (stereo not given),-1,9,1,1,-1,x,x
CC1=NNC(=O)/C1=C\c1cn(-c2ccccc2)nc1-c1cccs1,19*,17,-4,4,-7,10,0
CCCN(CCC)S(=O)(=O)c1ccc(C(=O)Nc2nnc(CSC)o2)cc1,24*,3,11,20,15,22*,-2
CC[C@H](C)[C@@H](C(=O)NCCCCCCCCCCC(=O)N1CCN(C(=O)OC(C)(C)C)CC1)n1cc(CCCCN=C(NC(=O)OC(C)(C)C)NC(=O)OC(C)(C)C)nn1,19*,3,x,-2,1,30*,2
COc1ccc(OC)c(NC(=O)Cn2c(=O)n(CC3CCCO3)c(=O)c3cc(OC)c(OC)cc32)c1 (stereo not given),-2,-20,11,1,0,x,x
O=C1CC(N2C(=O)/C(=C/C=C/c3ccccc3)SC2=S)C(=O)N1c1ccccc1 (stereo not given),24*,51*,10,-11,-7,8,-2
SMILES,PP1 counter,HCV core dimer,NS3 helicase inh,EBNA-1 inhibitor,ZTA DNA inh,PP1 confirm,PP5 inh counter
O=C1NC(=S)N(C(=O)c2ccc(F)cc2)/C1=C/c1cccnc1,0,3,9,1,-1,x,x
O=C(N/N=C/c1ccc2cccc(OCc3ccccc3)c2n1)c1ccc(Cl)cc1,24*,15,-2,-10,-21,2,0
CCCCNC(=O)Cn1c(=O)c2c(ncn2CC)n(Cc2ccccc2)c1=O,-3,8,-3,-3,-4,x,x
C=CCn1c(O)c2ccc(C(=O)N=NC(=O)COc3ccccc3F)cc2c1O,1,-4,x,-5,-20,x,x
CCN(c1ccccc1)S(=O)(=O)c1ccc(C(=O)Nc2nnc(-c3ccco3)o2)cc1,19*,19,25,5,-4,23*,2
O=C(O)c1ccc(N=Nc2c(O)ccc3ncccc23)cc1,21*,-31,33,2,1,14,0
CCCCn1c(N)c(N(CC(C)C)C(=O)c2oc3c(Cl)cccc3c2C)c(=O)[nH]c1=O,-1,5,x,-4,10,x,x
CCC1=NNc2cccc3c(OC)ccc1c23,33*,25,3,-6,19,9,5
CN(Cc1ccccn1)C(=O)C1CCC(=O)N(Cc2cccc(F)c2)C1 (stereo not given),24*,-6,-6,9,7,-2,-3
C=CCOC(=O)C1=C[C@H](c2csc3ccccc23)C[C@H](OCc2ccc(CO)cc2)O1,22*,5,x,-5,6,4,-2
Cc1ccc2nc3c(cc(S(=O)(=O)c4ccccc4)c(=N)n3Cc3ccco3)c(=O)n2c1,-1,13,22,4,7,x,x
C#CCn1c(=NC(=O)c2ccc(S(=O)(=O)N3CCc4ccccc4C3)cc2)sc2cc(S(N)(=O)=O)ccc21,26*,46,3,15,22,28*,-4
CCCn1c(N)c(C(=O)CSc2nc(C)nc3sc(C)c(C)c23)c(=O)[nH]c1=O,22*,-2,x,-9,-14,-1,-4
